Results reported in ChEMBL document CHEMBL1140836, “Hybrid angiogenesis inhibitors: synthesis and biological evaluation of bifunctional compounds based on 1-deoxynojirimycin and aryl-1,2,3-triazoles” (Bioorg Med Chem Lett, 2008).
Active and inactive are the calls of the source. The calls are words filed in the database; no cut-off is given here.

Experiments:
Alpha-glucosidase = biological target: T1, Alpha-glucosidase (Geobacillus stearothermophilus, UniProt P94451); test: (§1) Inhibition of alpha glucosidase from bacillus stearothermophilus
T1 sequence (P94451 whole entry): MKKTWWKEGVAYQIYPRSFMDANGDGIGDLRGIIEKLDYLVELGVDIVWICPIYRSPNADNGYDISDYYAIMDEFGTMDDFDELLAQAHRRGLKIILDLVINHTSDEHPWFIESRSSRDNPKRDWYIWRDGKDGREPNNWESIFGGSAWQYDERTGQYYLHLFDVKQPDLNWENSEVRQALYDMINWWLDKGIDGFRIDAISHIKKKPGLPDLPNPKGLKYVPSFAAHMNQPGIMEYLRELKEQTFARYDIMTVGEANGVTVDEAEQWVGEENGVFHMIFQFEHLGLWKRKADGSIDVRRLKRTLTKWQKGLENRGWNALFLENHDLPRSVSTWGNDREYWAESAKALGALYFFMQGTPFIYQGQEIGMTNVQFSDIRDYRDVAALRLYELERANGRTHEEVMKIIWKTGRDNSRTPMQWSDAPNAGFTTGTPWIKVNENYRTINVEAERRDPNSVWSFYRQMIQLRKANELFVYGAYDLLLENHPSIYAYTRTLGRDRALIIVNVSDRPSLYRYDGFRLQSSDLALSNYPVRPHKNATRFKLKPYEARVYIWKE

BAEC [1] = test: Antiangiogenesis activity in bovine BAEC cells assessed as inhibition of tube formation on Matrigel at 0.2 mM; type: functional, cell-based; conditions: Bos taurus
Procedure, shortened: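 BAECs pretreated with compound (0.2 mM) 24 h, harvested, 3 × 10⁴ cells/0.1 ml in RPMI 1640 with 10 ng/mL bFGF plus 0.2 mM compound (controls bFGF only), layered on growth factor–reduced Matrigel polymerized 1 h at 37 °C; 8 h at 37 °C, 5% CO₂. Tubes counted in at least five microscope fields, averaged per field; repeated at least twice.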

[2] = (§2) Growth inhibition of bovine BAEC by MTT assay; type: functional, cell-based; conditions: Bos taurus
Procedure, shortened: (§3)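 BAECs in RPMI 1640 with 10% heat-inactivated FBS, 3 × 10³ cells/well, seeded overnight, then exposed to compounds (10⁻⁶–10⁻³ M) for 48 h at 37 °C, 5% CO₂. MTT added to 0.5 mg/mL final, 3 h at 37 °C; formazan dissolved in DMSO, absorbance at 570 nm. Quadruplicate wells, experiments repeated at least twice; IC₅₀ determined.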

[3] = biological target: T2, Alpha-glucosidase (Geobacillus stearothermophilus) (UniProt P94451); test: as §1
T2 sequence (whole entry): T1 sequence (P94451 whole entry)

[4] = biological target: Methionine aminopeptidase 2 (Homo sapiens) (UniProt P50579); test: Inhibition of MetAP2
Sequence of Methionine aminopeptidase 2 (Homo sapiens) (P50579 2-478 limits assumed): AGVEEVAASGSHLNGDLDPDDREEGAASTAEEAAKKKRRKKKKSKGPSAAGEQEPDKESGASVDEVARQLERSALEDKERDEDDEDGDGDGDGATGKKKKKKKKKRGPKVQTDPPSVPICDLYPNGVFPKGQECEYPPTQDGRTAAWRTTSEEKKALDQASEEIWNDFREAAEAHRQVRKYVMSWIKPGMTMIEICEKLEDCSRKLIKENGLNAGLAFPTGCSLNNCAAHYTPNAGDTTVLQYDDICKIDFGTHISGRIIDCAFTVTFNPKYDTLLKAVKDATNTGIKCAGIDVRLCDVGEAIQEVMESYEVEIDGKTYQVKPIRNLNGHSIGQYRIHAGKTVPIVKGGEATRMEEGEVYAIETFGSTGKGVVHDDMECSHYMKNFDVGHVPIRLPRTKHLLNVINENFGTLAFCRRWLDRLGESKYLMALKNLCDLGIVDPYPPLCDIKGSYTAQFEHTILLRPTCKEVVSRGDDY

BAEC [5] = test: as §2; type: functional, cell-based; conditions: Bos taurus; procedure, shortened: as §3

| IC50 (Alpha-glucosidase) [µM] | Activity [3] | Activity [4] | Structure (SMILES) | Activity (BAEC [1]) | IC50 [2] [µM] | Activity (BAEC [5]) |
| --- | --- | --- | --- | --- | --- | --- |
| 6.07 | – | – | OC[C@@H]1[C@@H](O)[C@H](O)[C@@H](O)CN1CCCCOc1cccc(-c2cnn[nH]2)c1 | inactive | 797 | – |
| 2.41 | – | – | OC[C@@H]1[C@@H](O)[C@H](O)[C@@H](O)CN1CCCCCCOc1cccc(-c2cnn[nH]2)c1 | inactive | 610 | – |
| 1.15 | – | – | OC[C@@H]1[C@@H](O)[C@H](O)[C@@H](O)CN1CCCCCCCCOc1cccc(-c2cnn[nH]2)c1 | – | 105 | – |
| – | inactive | Active | COc1cccc(-c2cnn[nH]2)c1 | – | 347 | – |
| – | – | – | OC[C@H]1NC[C@H](O)[C@@H](O)[C@@H]1O | – | – | inactive |
